Test [1] deals with T1, Amine oxidase [flavin-containing] A (Rattus norvegicus, UniProt P21396).
T1 sequence (P21396 whole entry): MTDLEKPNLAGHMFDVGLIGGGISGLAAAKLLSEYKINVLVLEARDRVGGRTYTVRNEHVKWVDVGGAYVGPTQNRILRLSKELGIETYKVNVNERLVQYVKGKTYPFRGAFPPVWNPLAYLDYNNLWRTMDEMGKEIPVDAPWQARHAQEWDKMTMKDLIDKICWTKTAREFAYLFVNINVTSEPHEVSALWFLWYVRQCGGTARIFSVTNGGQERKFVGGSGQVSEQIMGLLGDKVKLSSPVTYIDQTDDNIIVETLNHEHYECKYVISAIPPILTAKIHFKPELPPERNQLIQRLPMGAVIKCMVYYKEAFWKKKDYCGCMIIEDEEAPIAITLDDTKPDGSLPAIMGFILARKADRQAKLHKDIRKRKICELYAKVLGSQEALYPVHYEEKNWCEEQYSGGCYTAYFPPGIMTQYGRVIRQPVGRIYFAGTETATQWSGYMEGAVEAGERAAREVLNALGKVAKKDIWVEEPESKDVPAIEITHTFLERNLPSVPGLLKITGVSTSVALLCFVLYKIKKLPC
In words: Inhibition of MAOA in rat brain mitochondria. In a few lines: (§1)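 Substrate is 5-HT for MAO-A and DMAPEA for MAO-B. Substrates and their metabolites are measured by HPLC with electrochemical detection. Percent inhibition is taken against enzyme treated the same way without inhibitor and plotted against −log inhibitor concentration to give IC50. Runs are at least two independent experiments, each in triplicate. Ki is from IC50 by Cheng–Prusoff, using the substrate's Km.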

In test [2] the target is T2, Amine oxidase [flavin-containing] B (Rattus norvegicus, UniProt P19643).
T2 sequence (P19643 whole entry): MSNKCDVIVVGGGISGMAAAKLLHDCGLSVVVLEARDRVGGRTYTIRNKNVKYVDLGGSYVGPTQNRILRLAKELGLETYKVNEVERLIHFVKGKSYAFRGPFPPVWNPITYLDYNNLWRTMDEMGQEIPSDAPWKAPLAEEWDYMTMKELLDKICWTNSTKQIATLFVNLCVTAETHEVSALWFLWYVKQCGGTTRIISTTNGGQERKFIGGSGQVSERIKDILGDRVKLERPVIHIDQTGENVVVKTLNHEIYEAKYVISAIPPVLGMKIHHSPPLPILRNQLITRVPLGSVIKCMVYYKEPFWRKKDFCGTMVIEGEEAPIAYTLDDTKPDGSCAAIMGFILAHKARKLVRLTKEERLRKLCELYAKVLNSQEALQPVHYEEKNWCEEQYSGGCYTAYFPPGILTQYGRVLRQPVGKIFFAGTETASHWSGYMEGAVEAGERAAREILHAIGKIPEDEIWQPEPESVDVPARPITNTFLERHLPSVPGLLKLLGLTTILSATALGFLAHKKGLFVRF
In words: Inhibition of MAOB in rat brain mitochondria. In a few lines: as §1

The results in this text go back to ChEMBL document CHEMBL1152788, “Naphthylisopropylamine and N-benzylamphetamine derivatives as monoamine oxidase inhibitors” (Bioorg Med Chem, 2009).

The structures appear in SMILES notation. pKi: −log10 of the molar value. Structures can show the parent of a compound that is named as a salt. Where only a bound is given, the exact number is not on record here.

Take `CCOc1ccc(CC(C)N)cc1` (stereo unspecified): the results for the pKi in test [1] and in test [2] were 6.66 and less than 4.00, respectively.
On the same counts, the results for `COc1ccc2cc(CC(C)N)ccc2c1` (stereo unspecified) are 6.74 and 4.79.
Molecule `CCCCOc1ccc2cc(CC(C)N)ccc2c1` (stereo unspecified) gave a negative logarithm of the Ki (pKi) in test [1] of 5.82.
For the molecule `CCOc1ccc2cc(CC(C)N)ccc2c1` (stereo unspecified), the pKi was 6.35 in test [1] and 4.87 in test [2].
`CSc1ccc2cc(CC(C)N)ccc2c1` (stereo unspecified) had a pKi in test [1] of 6.30.
Turning to `CCCOc1ccc(CC(C)N)cc1` (stereo unspecified), the negative logarithm of the Ki (pKi) in test [1] is 6.89; in test [2] it was less than 4.00.
On to `CCCCOc1ccc2cc(CC(C)NCc3ccccc3)ccc2c1` (stereo unspecified), for which the results for the pKi in test [1] and in test [2] were 4.84 and 4.65, respectively.
Turning to `CC(N)Cc1ccc2cc(OCc3ccccc3)ccc2c1` (stereo unspecified), the values for the pKi in test [1] and in test [2] were 5.42 and 5.59, respectively.
On the same counts, the results for `CCCCOc1ccc(CC(C)N)cc1` (stereo unspecified) are 6.49 and less than 4.00.
On the same counts, the results for `CC(N)Cc1ccc(OCc2ccccc2)cc1` (stereo unspecified) are 5.47 and 6.15.
The matching figures for `CSc1ccc(CC(C)NCc2ccc(O)cc2)cc1` (stereo unspecified): less than 4.00 and less than 4.00.
For the molecule `COc1ccc(CNC(C)Cc2ccc(SC)cc2)cc1` (stereo unspecified), the negative logarithm of the Ki (pKi) in test [1] is less than 4.00.
`CCCCOc1ccc(CNC(C)Cc2ccc(SC)cc2)cc1` (stereo unspecified): the pKi in test [1] was 4.05.
`CSc1ccc(CC(C)NCc2ccccc2)cc1` (stereo unspecified): the pKi in test [1] and in test [2] was less than 4.00 throughout.
On to `CSc1ccc(CC(C)NCc2ccc(OCc3ccccc3)cc2)cc1` (stereo unspecified), for which, in test [1], the pKi is less than 4.00.
With `CC(N)Cc1cccc2ccccc12` (stereo unspecified), the values for the pKi in test [1] and in test [2] were 5.25 and less than 4.00, respectively.
For `CC(N)Cc1ccc2ccccc2c1` (stereo unspecified), the pKi in test [1] is 6.38; in test [2], less than 4.00.
On the same counts, the results for `CCCOc1ccc2cc(CC(C)N)ccc2c1` (stereo unspecified) are 6.17 and 4.87.
The matching figures for `COc1ccc2cc(CC(C)NCc3ccccc3)ccc2c1` (stereo unspecified): 5.16 and 4.61.
On to `CSc1ccc(CC(C)N)cc1` (stereo unspecified) [4-METHYLTHIOAMPHETAMINE], for which, in test [1], the negative logarithm of the Ki (pKi) is 6.60.
Still for that read-out and setting: under `CC(N)Cc1ccccc1` (stereo unspecified) [AMPHETAMINE SULFATE] stands 4.91; under `COc1ccc(CC(C)N)cc1` (stereo unspecified) [PARA-METHOXYAMPHETAMINE], 6.60.

The pKi is the negative decadic logarithm of the Ki, by convention in mol/L. The low end stands for a large Ki, the high end for a small Ki.
